Experimental findings from PubChem BioAssay are described below.

Unmarked numbers belong to inactive results. Records with an inconclusive call do not appear. The source made the active and inactive calls.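 How the source made its calls, unless noted: active means RAM network inhibition above 8.4% in each of two replicates, 3 SD over the compound average; inconclusive means above 8.4% inhibition in only one replicate; inactive means 8.4% inhibition or less in each replicate.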

The nature of test [1]: S. cerevisiae growth inhibition in permissive medium (OD615), pilot counter-assay for S. cerevisiae lifespan shortening project, permissive growth control (AID 705;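 active means growth inhibition above 25% in both replicates, a cutoff set 3 SD above the mean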). Conditions: OD615, 24 h, at 10 µM, hits give high values. An outline of the steps:
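Test system: Saccharomyces cerevisiae strain carrying genetically modified DeaD replicative-lifespan system; buffer or medium: SC raffinose/galactose permissive medium; dosing: one dose 10 µM, DMSO 0.25% final; times: 24 h exposure, 30 °C; measured by: OD at 615 nm; read-out basis: growth inhibition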

Test [2] can be described thus: S. cerevisiae growth inhibition in restrictive medium, OD615, pilot screen, restrictive growth control, yeast lifespan reduction project (AID 706;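 active means growth inhibition above a set limit, 3 SD over mean compound inhibition, in both replicates, cut at about 43% in these data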;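 further: modified DeaD lifespan yeast strain shifted to restrictive glucose medium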). To be noted: OD615, 48 h, at 10 µM, hits give high values. An outline of the steps: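 material = engineered S. cerevisiae DeaD strain | buffer or medium = glucose-based CSMM-D restrictive medium | dosing = one concentration, 10 µM final, 0.25% DMSO | schedule = 4 h pre-growth plus 48 h compound exposure, 30 °C | detection = OD615 absorbance reading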

Test [3] in a line: doxorubicin toxicity protection in MRP-1 cells – H69AR cells, CellTiter-Glo, duplicate, MRP-1 activator project, pilot screen (AID 807;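 active means viability increase at or above a cutoff of the median across tested compounds plus 3 SD, cut at about 8.5% in these data, passing the limit was not always enough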;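 further: compound pretreatment 18-22 h then 72 h combined with doxorubicin; 0% = doxorubicin alone and 100% = vehicle without doxorubicin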). Conditions: H69AR viability with doxorubicin, CellTiter-Glo luminescence; at 10 µM; hits give high values.
Test [4] in a line: viability of PTEN-null HCT116 cells – cell-based, HCT116 clonal line, CellTiter-Glo, pilot screen (AID 824;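 active means viability at or below 27.92% in each of two runs, the all-compound median minus 4 SD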;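 further: 0% = 20 µM Hyamine control and 100% = vehicle cell control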). To be noted: HCT116 PTEN-deleted viability, 60 h, at 10 µM, hits give low values. For orientation: Cellular ATP, detected with luciferase, serves as a proxy for viable cell number.
The nature of test [5]: RAM pathway blockade in budding yeast – dse1pr::URA3 reporter, 5-FOA selection, pilot screen (AID 869;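 active means inhibition over a set limit, the all-compound mean plus 3 SD, in both replicate runs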;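 further: 0% = DMSO wells with no growth and 100% = 10 µM 1-NA-PP1 with full growth; RAM network block rescues cells from 5-FOA so hits raise OD615 growth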). Conditions: S. cerevisiae dse1pr::URA3 5-FOA growth, OD615, 2 d; at 10 µM; hits give high values; strain carries analog-sensitive mutant Cbk1 kinase.
Test [6] in a line: RAM signaling pathway blockade in yeast – S. cerevisiae, Pdr1DBD-CYC8 efflux-inhibited sensitized strain, primary screen (AID 1298).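 Further: 0% = DMSO untreated cells without growth and 100% = 10 µM 1-NA-PP1 full growth; higher means more yeast growth rescued from 5-FOA killing.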 To be noted: S. cerevisiae cbk1-as DSE1-URA3 strain, 5-FOA growth OD615, 2 d; at 50 µM; hits give high values.

A word on the viability: it is a read-out of living cells in per cent, often relative to untreated cells. The inhibition is the relative decrease from the control value, in per cent. Consider `CCOC(=O)N1CCC(NC(=O)C(CC(C)C)NC(=O)C2CCCCC2)CC1` (stereo not given), for which the growth inhibition in test [1] is -6.28%; in test [2], -1.08%. For the same compound, in test [3], the viability increase is -2.08%. For the same compound, the viability in test [4] is 100%. For the same compound, the inhibition in test [5] was 2.41%. The RAM network inhibition in test [6] was 1.8%.
For the compound `Nc1ccc(O)c(-c2nc3ccccc3s2)c1`, the growth inhibition in test [1] is 2.32%; in test [2], 5.73%. For the same compound, the viability increase in test [3] is -7.28%. For the same compound, the viability in test [4] is 32.6%. Moreover, in test [5], the inhibition was 2.77%. The RAM network inhibition in test [6] is 1.92%.
Take `CC(C)CC(NC(=O)C1CCC(C)CC1)C(=O)Nc1cccnc1` (stereo not given): the growth inhibition is -8.21% in test [1] and -12.6% in test [2]. For the same compound, the viability increase in test [3] is -3.68%. Besides, the viability in test [4] was 89.5%. Further, in test [5], the inhibition is 0.035%. Besides, the RAM network inhibition in test [6] is 0.05%.
For the compound `CCN(CC)C(=O)CSc1nsc(SCC(=O)N(CC)CC)c1C#N`, the figures for the growth inhibition in test [1] and in test [2] were -9.3% and 6.27%, respectively. For the same compound, the viability increase in test [3] is -2.27%. In addition, the viability in test [4] is 95.3%. The inhibition in test [5] is 1.22%. In addition, the RAM network inhibition in test [6] is 6.13%.
For the compound `c1ccc(-c2noc(-c3cccnc3)n2)cc1`, the growth inhibition in test [1] is 5.9%; in test [2], 2.4%. Moreover, the viability increase in test [3] is -3.8%. In addition, in test [4], the viability was 95.2%. In addition, the inhibition in test [5] was -0.04%. Further, the RAM network inhibition in test [6] is 3.95%.
As to `CCC(=O)N1CCc2cc(Br)cc(S(=O)(=O)NCc3ccco3)c21`, the growth inhibition is -4% in test [1] and -12.8% in test [2]. In addition, the viability increase in test [3] was -5.07%. In addition, the viability in test [4] is 96.8%. Besides, the inhibition in test [5] was 1.7%. For the same compound, in test [6], the RAM network inhibition is 1.85%.
Regarding `O/N=C1/C2C3CC4C5C3C1C5C1(OCCO1)C42` (stereo not given), the growth inhibition in test [1] was -8.1%; in test [2] it was -16.9%. Besides, in test [3], the viability increase was -1.45%. Besides, the viability in test [4] is 99%. Further, the inhibition in test [5] was 1.39%. In addition, the RAM network inhibition in test [6] was 3.89%.
As to `Cc1oc(-c2cccc(Cl)c2)nc1CN1CCC(C(=O)N2CCN(c3ccccn3)CC2)CC1`, the growth inhibition in test [1] is -5.81%; in test [2], -1.31%. In addition, in test [3], the viability increase is -7.36%. Also, the viability in test [4] is 27% (active). The inhibition in test [5] was 0.99%. The RAM network inhibition in test [6] was 4.79%.
On to `Cc1cc2ccccc2c(=O)n1CC(=O)NCC(=O)N(C)Cc1ccccc1`, for which the growth inhibition was -10.2% in test [1] and -4.71% in test [2]. Further, in test [3], the viability increase is -0.97%. The viability in test [4] was 98.6%. The inhibition in test [5] is 0.475%. In test [6], the RAM network inhibition was 5.32%.
In the case of `COc1ccc(N(CC(=O)NCc2ccco2)S(C)(=O)=O)cc1Cl`, the growth inhibition in test [1] is -14.3%; in test [2] it was -4.89%. The viability increase in test [3] was -3.2%. Also, in test [4], the viability was 91.7%. In addition, the inhibition in test [5] is 2.38%. Moreover, the RAM network inhibition in test [6] is 6.11%.
Consider `O=C(CCCOc1ccccc1)N1CCCc2ccccc21`, for which the figures for the growth inhibition in test [1] and in test [2] were -0.835% and -2.99%, respectively. The viability increase in test [3] was -2.01%. The viability in test [4] was 92.2%. Moreover, the inhibition in test [5] was 0.825%. In test [6], the RAM network inhibition is 2.37%.
As to `c1cncc(CNc2nc(N3CCOCC3)nc(N3CCOCC3)n2)c1`, the growth inhibition was -10.4% in test [1] and 1.83% in test [2]. In addition, the viability increase in test [3] is -2.97%. The viability in test [4] was 91.8%. Moreover, the inhibition in test [5] was 1.27%. Further, the RAM network inhibition in test [6] was 1.95%.
`O=C(C1CCCN(S(=O)(=O)c2ccc(F)cc2)C1)N(Cc1cccs1)C1CC1` (stereo not given): the growth inhibition in test [1] is -11.5%; in test [2], -6.14%. Besides, the viability increase in test [3] was -1.34%. For the same compound, in test [4], the viability was 71.7%. Also, the inhibition in test [5] was 2.02%. For the same compound, in test [6], the RAM network inhibition is 2.87%.
For `COc1ccc(C)cc1NC(=O)CN(c1ccccc1)S(C)(=O)=O`, the results for the growth inhibition in test [1] and in test [2] were -7.61% and -4.67%, respectively. Further, the viability increase in test [3] is -1.58%. Besides, the viability in test [4] was 96%. In addition, in test [5], the inhibition was 0.74%. The RAM network inhibition in test [6] was 5.82%.
Take `COc1ccc(C2CC(=O)C(C=NCCO)=C(O)C2)cc1OC` (stereo not given): the growth inhibition in test [1] is -5.79%; in test [2] it was 4.22%. Also, in test [3], the viability increase was 1.21%. Moreover, the viability in test [4] was 105%. Also, the inhibition in test [5] is -0.07%. The RAM network inhibition in test [6] was -0.41%.
Turning to `COc1ccc(OC)c(S(=O)(=O)N2CCCCC2C(=O)N2CCN(c3ccccn3)CC2)c1` (stereo not given), the growth inhibition in test [1] is 1.82%; in test [2] it was -0.22%. The viability increase in test [3] was -4.71%. Also, the viability in test [4] is 91.8%. In test [5], the inhibition was 1.77%. Further, the RAM network inhibition in test [6] was 7.83%.
For `CC1(C)CC(=O)C(C=NC2CC(C)(C)NC(C)(C)C2)=C(O)C1`, the values for the growth inhibition in test [1] and in test [2] were -1.6% and -7.89%, respectively. Further, the viability increase in test [3] was 0.22%. In addition, in test [4], the viability is 95.5%. Moreover, in test [5], the inhibition was 1.82%. Moreover, in test [6], the RAM network inhibition is 4.6%.
Take `CSc1nnc2c(n1)OC(c1cn(C)c3ccccc13)N(C(C)=O)c1ccccc1-2` (stereo not given): the growth inhibition in test [1] was -8.46%; in test [2], -4.85%. Further, the viability increase in test [3] is -2.79%. For the same compound, the viability in test [4] was 98.9%. Further, the inhibition in test [5] is 1.54%. For the same compound, the RAM network inhibition in test [6] is 3.59%.
`Cc1noc(C)c1CSc1nnc(-c2cc(Cl)ccc2Cl)n1N`: the growth inhibition in test [1] was 8.57%; in test [2], 8.54%. The viability increase in test [3] is -2.82%. Besides, the viability in test [4] is 95%. Moreover, the inhibition in test [5] is 1.9%. For the same compound, the RAM network inhibition in test [6] is 2.06%.
On to `CCc1nnc2n1N=C(c1ccc(-c3cc(Cl)ccc3Cl)o1)CS2`, for which the growth inhibition in test [1] is 9.53%; in test [2], 26.5%. For the same compound, the viability increase in test [3] was -7.22%. Besides, the viability in test [4] is 22.4% (active). Also, in test [5], the inhibition was 2.5%. For the same compound, in test [6], the RAM network inhibition is 5.16%.
